Source: PubChem BioAssay
Ins promoter up: MIN6 insulin promoter up-regulation | MIN6 insulin promoter-GFP reporter, high-content imaging; active compounds read high | z-score at 5 µM | 190,000 tested, 0.3% active | AID 1625;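 active = z-score above 3 at 5 µM with at least 500 cells counted in the well; inconclusive = wells under 500 cells, flagged as cytotoxic or low count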
bCat nuc transl: modulators of beta-catenin nuclear translocation; HeLa beta-catenin nuclear translocation, immunofluorescence imaging; nuclear translocation activity, % at 5 µM; 190,000 tested, 0.3% active; AID 1665;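 active = nuclear translocation activity above 50% at 5 µM, with a well cell count of 50 or more; inconclusive = wells under 50 cells across six images, flagged as toxic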;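 also: per-cell ratio of nuclear to cytoplasmic median beta-catenin stain intensity; plate controls were DMSO negative control for no effect and GSK-3 inhibitor IX positive control for full effect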
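assay system = human HeLa cells, endogenous beta-catenin | times = compound treatment 24 h, 37°C, 5% CO2 | detection = Anti-beta-catenin immunofluorescence on PFA-fixed, Triton-permeabilized cells, DAPI nuclei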
MT stabilize HCS: stabilizes microtubules in HeLa cells; HeLa tubulin immunostaining HCS, 24 h; share of cells brighter than vehicle mean+2SD; % tubulin-high responders, % at 10 µM; 200,000 tested, 0.83% active; AID 2205;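 active = plate Z-score above 3 for both tubulin-high and condensed-nucleus cell shares, with cell loss under 80%, at 10 µM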;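 also: anti alpha tubulin signal scored within the nucleus-defined area of each cell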
Autophagy HCS: alters autophagy in cells; calls only at 10 µM (by protocol); MEF GFP-LC3 puncta imaging; test concentration mostly 10 µM; AID 463193; 190,000 tested, 0.98% active;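 active = percentage of spot-positive cells more than 3 SD above its plate mean, without a fluorescence outlier flag or 80% toxicity; inconclusive = no clear call, values can overlap the other calls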;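 also: spot-positive cell cutoff set from DMSO-treated cells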
* hit, by the source's call; i = inactive; ? = inconclusive; . = no result shown; + = active, no number. This is a sample that favours compounds with a hit; in the whole collection about 1.9% have one here.

SMILES	Ins promoter up	bCat nuc transl	MT stabilize HCS	Autophagy HCS
O=C(c1ccccc1)c1cc([N+](=O)[O-])ccc1N1CCCC1	-0.27	8	3	i
Cc1ccc(C2Nc3ccccc3C(=O)N2Cc2ccco2)cc1 (stereo not drawn)	1	5	18*	i
Cc1noc(C)c1S(=O)(=O)N1CCC(C(=O)N2CCN(C3CCCC3)CC2)CC1	3*	0	4	i
C/C(=N\NC(=O)CC1N=C(Cc2ccccc2)NNC1=O)c1ccc(C)cc1 (stereo not drawn)	-1.1	0	31*	i
Cc1cccc(Nc2nc(-c3ccncc3)cs2)c1	0.7	-2	4	i
Cn1ncc(Cl)c1C(=O)Nc1cccc(Cl)c1	.	-1	2	i
N#C/C(=C/c1ccc(CNC(=O)C(=O)Nc2cc(Cl)cc(Cl)c2)o1)C(=O)NCc1cccnc1	0.02	0	5	i
CC(=O)N(Cc1ccccc1)c1ccccc1C(=O)O	0.21	0	.	.
CCS(=O)(=O)N1Cc2ccccc2CC1C(=O)Nc1ncc(C)s1 (stereo not drawn)	-0.3	0	4	+
COc1ccc(NC(=O)CSc2nc(C)c3c(c2C#N)CCCC3)cc1	-0.06	-2	2	i
CCOc1ccc(NC(=O)CN(c2ccc([N+](=O)[O-])cc2)S(=O)(=O)c2ccccc2)cc1	0.13	0	14*	i
CCOC(=O)c1ccc(N2C(=O)CC(N3CCC(C(N)=O)(N4CCCCC4)CC3)C2=O)cc1 (stereo not drawn)	.	-1	3	+
CCN(CCCNC(=O)CN1C(=O)COc2ccccc21)c1ccccc1	-1.1	-2	2	i
COC(=O)c1cc(NC(=O)c2cccc(Cl)c2)c(=O)oc1/C=C/Nc1cc(C)cc(C)c1	15*	0	5	+
O=C1[C@H]2[C@H](ON3CCCC[C@H]23)C(=O)N1c1ccc(Cl)cc1	0.24	-1	2	i
Nc1ccc2nc3c(=O)n(CCc4ccccc4)c(=O)[nH]c3nc2c1	1.2	1	.	.
COc1ccc(CC(=O)NCc2nnc(SCc3ccc(C)cc3)n2C)cc1	0.21	-4	5	i
Cc1ccc(C(=O)N/C(=C/c2ccco2)C(=O)OCN2C(=O)c3ccccc3C2=O)cc1	0.1	-1	1	i
Cc1cc(C)c2nc(NNC(=O)c3cc(-c4cccs4)nc4ccccc34)sc2c1	3.7*	0	3	i
COc1cccc(C(=O)Nc2cnn(C(C)C)c2)c1	-0.59	2	6	i
Cc1ccc(C(=O)N/C(=C\c2ccc(-c3cc(Cl)ccc3Cl)o2)C(=O)NCc2cccnc2)cc1	.	-4	2	i
CCCS(=O)(=O)N1CCC(C(=O)N2CCOCC2)CC1	4*	0	3	i
C=CCOc1ccc(/C=N/NC(=O)CN2CCOCC2)cc1OCC	0.24	-4	4	i
COc1cccc(NC(=O)N2CCN(c3nnnn3-c3ccccc3)CC2)c1	3.1*	-1	2	i
CCOC(=O)Nc1nc(-c2ccccc2)c(C(=O)c2ccc(Cl)cc2)s1	-0.31	182*	9	i
SMILES	Ins promoter up	bCat nuc transl	MT stabilize HCS	Autophagy HCS
CC(OC(=O)CCc1nc2ccccc2[nH]c1=O)c1ccccc1 (stereo not drawn)	-0.75	0	1	i
COc1cccc(NC(=O)c2cc([N+](=O)[O-])ccc2NC(=O)CNCC2CCCO2)c1 (stereo not drawn)	-0.47	-1	2	+
CN1C(=O)/C(=C/C=C2/CCCN2C)N(C)C1=S	0.64	2	3	i
C#CCOc1ccc(C2C3=C(COC3=O)Nc3cc4c(cc32)OCO4)cc1OC (stereo not drawn)	-0.4	61*	2	i
COc1ccccc1C(=O)NC(CCSC)C(=O)OC(C)C(N)=O (stereo not drawn)	0.13	0	1	i
COC(=O)c1c(-c2cccc3ccccc23)csc1NC(=O)Cc1ccc(OC)c(OC)c1	-1.3	.	52*	i
Cc1ccc2nc(C)cc(Nc3ccc([N+](=O)[O-])cc3)c2c1	-1.4	0	5	+
CCOc1ccc(NS(=O)(=O)c2cnc(Cl)c(Cl)c2)cc1	0.43	4	16*	i
COc1ccc(N2CCN(C(=O)Cn3cnc4c(cnn4-c4ccc(C)cc4)c3=O)CC2)cc1	-0.58	0	4	+
CC(C)CCNC1=CC(=O)CC(c2ccccc2)C1 (stereo not drawn)	1.3	.	13*	i
CN(C)/C=C/C(=O)c1ccccc1	.	-2	.	.
Cc1cc(SCCOc2ccccc2)nc(N)n1	3.1*	-2	3	i
COc1ccc(NC2=NC(=S)N(c3ccccc3C)C23CCCCC3)cc1	-0.17	2	2	i
COC(=O)c1ccc2c(c1)C(C)(C)C(/C=C/c1ccc(OC)c(OC)c1OC)=[N+]2C	?	-4	3	+
Cc1ccc(NC2=CC(=O)CC(c3ccc(Cl)cc3)C2)cc1 (stereo not drawn)	-0.41	0	4	i
Nc1ccc(-c2nc3nc(N)nc(N)c3nc2-c2ccc(N)cc2)cc1	4.9*	-2	.	.
Cc1ccc(NC(=O)C(=O)Nc2ccc(C)cn2)nc1	0.25	-1	3	i
CCN(CC)C(=O)n1cnc(-c2ccccc2)c1-c1ccccc1	-0.08	0	1	i
N#Cc1nc(COc2ccccc2Cl)oc1NCc1cccnc1	1	1	2	i
CCOC(=O)/C(=C\c1cccnc1)C(=O)c1cc(C(C)=O)c(Nc2ccccc2)s1	-1.3	-3	1	+
Cc1cc(/C=C2\SC(=Nc3ccc(F)cc3)NC2=O)c(C)n1-c1ccc(S(N)(=O)=O)cc1	-2.4	160*	14	i
COc1ccc(CNCC(=O)Nc2cccc(S(N)(=O)=O)c2)cc1	0.2	0	4	i
CC(=O)N(Cc1ccc(Br)cc1)c1cccc(C)c1C	-0.24	52*	16	i
COc1ccc(CNCC(=O)Nc2ccccc2-n2cccc2)cc1	1.9	43	33*	i
COc1ccc(CCn2c(-n3nc(C)cc3C)nc3c2c(=O)[nH]c(=O)n3C)cc1	.	.	27	+
CCn1cc(/C=N/NC(=O)c2cc3c(ccc4ccccc43)o2)c2ccccc21	-0.49	-2	41*	i
CNC(=S)NNC(=O)c1cn(C)nc1C	0.5	0	5	i
CCc1ccc(-c2cc(C(F)(F)F)n3nc(C(=O)Nc4c(C)nn(Cc5ccccc5C)c4C)cc3n2)s1	0.03	2	3	+
O=C(Nc1c(Cl)cc(Cl)cc1-c1nc2ccccc2s1)c1ccc(Br)o1	-0.22	2	2	i
O=Cc1ccccc1OCCOc1ccccc1C=O	.	.	4	+
